Active and inactive are the calls of the source. The calls are words filed in the database; no cut-off is given here.
Assays:
Procathepsin L = Procathepsin L (Homo sapiens, UniProt P07711); experiment: Binding affinity to cathepsin L in human HT-29 cells assessed as intracellular adduct formation at 0.74 MBq incubated for 4 hrs using 177Lu labelled compound by SDS-PAGE analysis; assay type: cell-based; design: dose or concentration left out as unconfirmed
How it was run: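 HT-29 cells (1 × 10^6/well) incubated 4 h at 37 °C with 177Lu conjugate (20 μCi, 0.74 MBq) in 1 mL medium, with or without E-64 (10 μM) or NTSR1 peptide N1 (20 μM). Cells washed and refed; at set times cells pooled, RIPA-lysed with protease inhibitor. Lysates heated 85 °C 2 min, run on 16% tris-glycine SDS-PAGE, and phosphor autoradiography taken after 72 h exposure.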

[1] = biological target: Neurotensin receptor type 1 (Homo sapiens, UniProt P30989); experiment: Substrate activity at neurotensin receptor in human HT-29 cells assessed as reduction in drug uptake in presence of NTRS1 peptide N1 using Eu labelled compound measured at 2 hrs by lysotracker green staining based confocal microscopic analysis; assay type: cell-based; design: scale not given: the % may be the effect or the level left
How it was run: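 HT-29 cells (1.25 × 10^5/well) were given natEu-labeled conjugate (5 μM) with or without NTSR1 peptide N1 (20 μM) for 2 h at 37 °C. LysoTracker Green (100 nM) was added for 1 h. Cells were PBS washed, formaldehyde fixed and imaged by confocal microscopy (ex 405 and 488 nm). Mean pixel intensity was normalized to cell count.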

Cathepsin B [2] = biological target: T1, Cathepsin B (Homo sapiens, UniProt P07858); experiment: Inhibition of human liver cathepsin B assessed as second order rate constant using Z-Arg-Arg-AMC as substrate measured every 5 mins for 1 hr by fluorescence assay
How it was run: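 Human liver cathepsin B, 2 nM final, in 0.1 M phosphate pH 5.8 (1 mM EDTA, 2.7 mM DTT, 0.03% Brij35). Enzyme mixed with conjugate (1–500 nM final), then Z-Arg-Arg-AMC added (800 μM final); 37 °C. […] Biological triplicate.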

Cathepsin B [3] = biological target: T1, Cathepsin B; experiment: Binding affinity to human liver cathepsin B assessed as protein-conjugate adduct formation incubated for 30 mins using 177Lu labelled compound by SDS-PAGE analysis
How it was run: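 Purified human liver CatB or CatL (3 nM) in 50 mM sodium acetate/1 mM EDTA pH 5.0 incubated 30 min with 177Lu conjugate (500,000 cpm) in Tris/MgCl2/DTT buffer pH 5.5, alone or with E-64 (10 μM) or N1 (20 μM). Mixtures heated 85 °C 2 min, run on 16% tris-glycine gel at 110 V for 90 min, and read by phosphor autoradiography.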

[4] = Drug internalization in human HT-29 cells assessed as efflux fraction measured at 2 hrs using 177Lu labelled compound by gamma counter method; assay type: ADME, cell-based; conditions: ht-29, 2 h
How it was run: (§1)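 HT-29 cells (~1 × 10^6) loaded 2 h at 37 °C with 177Lu conjugate (100,000 cpm), washed, then given fresh medium. Medium collected and replaced at 1, 2, 4, 8, 24 h and gamma-counted; cells lysed in 10% SDS at 24 h. Efflux expressed as % of total internalized activity (effluxed + cell-retained); n = 3.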

[5] = Drug retention in tumor of mouse xenografted with human HT-29 cells assessed as conjugate adduct formation at 29.6 MBq measured after 72 hrs using 177Lu labelled compound by SDS-PAGE analysis; assay type: ADME, tissue-based, Neoplasm; conditions: in vivo
How it was run: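 HT-29 xenograft mice given 800 μCi (29.6 MBq) 177Lu conjugate i.v. and killed at 72 h. Tumor, liver and kidney homogenized in RIPA with protease inhibitor and supernatants run on SDS-PAGE autoradiography. Other supernatant aliquots filtered through 10 kDa MWCO devices to give the % macromolecule-associated radioactivity; n = 3.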

[6] = Stability of 177Lu labelled compound in human serum assessed as parent compound remaining at 37 degC after 3 hrs by RP-HPLC analysis; assay type: ADME, cell-free; conditions: read-out: Stability
How it was run: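 Radioconjugate (1.5 mCi, 55.5 MBq) was incubated in 300 μL human serum at 37 °C. At 1, 3 and 24 h, acetonitrile was added and samples were spun at 12,000×g for 5 min. Supernatant was dried under nitrogen, reconstituted in water and analyzed by radio-HPLC.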

[7] = Drug localization in endolysosomal vesicles of human HT-29 cells measured at 2 hrs using Eu labelled compound by lysotracker green staining based confocal microscopic analysis; assay type: ADME, subcellular; conditions: ht-29, 2 h
How it was run: (§2)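 HT-29 cells (1.25 × 10^5/well) incubated 2 h at 37 °C with natEu conjugate (5 μM), with or without N1 (20 μM). Lysotracker Green (100 nM) added for 1 h; cells washed, formaldehyde-fixed and imaged confocally at 405/488 nm excitation. Mean pixel intensity normalized to cell count.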

[8] = Drug internalization in cytoplasm of human HT-29 cells within 2 hrs using Eu labelled compound by lysotracker green staining confocal microscopic analysis; assay type: ADME, subcellular; conditions: ht-29, 2 h; how it was run: as §2
[9] = Ratio of drug uptake in SCID mouse xenograted with human HT-29 cells assessed as tumour retention to drug uptake in pancreas of SCID mouse xenografted with human HT-29 cells measured after 72 hrs using 177Lu labelled compound; assay type: ADME, tissue-based, Tumor/Pancreas
How it was run: (§3)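 Female SCID mice (5 weeks old) received s.c. flank HT-29 cells (5 × 10^6 in Matrigel). At ~80 mm3, two weeks later, mice were randomized and given 10 μCi (0.37 MBq) of purified 177Lu conjugate i.v. by tail vein. Mice were killed at 4, 24 or 72 h. Tissues were weighed and gamma counted as %ID/g, mean ± SD, n = 5. Tumor-to-tissue ratios were calculated.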

[10] = Ratio of drug uptake in SCID mouse xenograted with human HT-29 cells assessed as tumour retention to drug uptake in kidney of SCID mouse xenografted with human HT-29 cells measured after 24 hrs using 177Lu labelled compound; assay type: ADME, tissue-based, Tumor/Kidney; how it was run: as §3
[11] = Ratio of drug uptake in SCID mouse xenograted with human HT-29 cells assessed as tumour retention to drug uptake in small intestine of SCID mouse xenografted with human HT-29 cells measured after 4 hrs using 177Lu labelled compound; assay type: ADME, tissue-based, Tumor/Small intestine; how it was run: as §3
[12] = Ratio of drug uptake in SCID mouse xenograted with human HT-29 cells assessed as tumour retention to drug uptake in spleen of SCID mouse xenografted with human HT-29 cells measured after 72 hrs using 177Lu labelled compound; assay type: ADME, tissue-based, Tumor/Spleen; how it was run: as §3
[13] = Ratio of drug uptake in SCID mouse xenograted with human HT-29 cells assessed as tumour retention to drug uptake in pancreas of SCID mouse xenografted with human HT-29 cells measured after 24 hrs using 177Lu labelled compound; assay type: ADME, tissue-based, Tumor/Pancreas; how it was run: as §3
[14] = Ratio of drug uptake in SCID mouse xenograted with human HT-29 cells assessed as tumour retention to drug uptake in muscle of SCID mouse xenografted with human HT-29 cells measured after 24 hrs using 177Lu labelled compound; assay type: ADME, tissue-based, Tumor/Muscle; how it was run: as §3
[15] = Drug internalization in human HT-29 cells assessed as efflux percentage measured at 24 hrs using 177Lu labelled compound by gamma counter method relative to control; assay type: ADME, cell-based; conditions: ht-29, 24 h; how it was run: as §1
[16] = Ratio of drug uptake in SCID mouse xenograted with human HT-29 cells assessed as tumour retention to drug uptake in pancreas of SCID mouse xenografted with human HT-29 cells measured after 4 hrs using 177Lu labelled compound; assay type: ADME, tissue-based, Tumor/Pancreas; how it was run: as §3
[17] = Ratio of drug uptake in SCID mouse xenograted with human HT-29 cells assessed as tumour retention to drug uptake in lung of SCID mouse xenografted with human HT-29 cells measured after 24 hrs using 177Lu labelled compound; assay type: ADME, tissue-based, Tumor/Lung; how it was run: as §3

Procathepsin L, sequence (P07711 114-333 limits assumed): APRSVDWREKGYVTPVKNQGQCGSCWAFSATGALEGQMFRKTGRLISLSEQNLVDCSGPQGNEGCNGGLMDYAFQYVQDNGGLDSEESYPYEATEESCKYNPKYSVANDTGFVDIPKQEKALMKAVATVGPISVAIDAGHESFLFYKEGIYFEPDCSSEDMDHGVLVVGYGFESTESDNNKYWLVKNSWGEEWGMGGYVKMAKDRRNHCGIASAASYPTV
Neurotensin receptor type 1, sequence (P30989 whole entry): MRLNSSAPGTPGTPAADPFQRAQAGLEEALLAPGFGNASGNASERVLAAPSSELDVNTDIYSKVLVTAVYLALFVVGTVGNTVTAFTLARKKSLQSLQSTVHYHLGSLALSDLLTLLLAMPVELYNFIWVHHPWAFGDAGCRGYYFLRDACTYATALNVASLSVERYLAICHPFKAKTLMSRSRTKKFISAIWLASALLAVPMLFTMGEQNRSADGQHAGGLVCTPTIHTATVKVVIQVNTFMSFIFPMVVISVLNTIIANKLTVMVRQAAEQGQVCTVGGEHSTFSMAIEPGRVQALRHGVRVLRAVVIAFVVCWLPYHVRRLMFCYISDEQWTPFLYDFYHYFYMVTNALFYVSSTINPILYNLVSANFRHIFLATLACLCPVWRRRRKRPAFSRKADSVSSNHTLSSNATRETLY

Activity (Procathepsin L)	Activity [1]	inhibition (Cathepsin B [2])	Activity (Cathepsin B [3])	Drug uptake [4]	Drug uptake [5]	remaining at 3 h [6]	Drug uptake [7]	Drug uptake [8]	Ratio [9]	Ratio [10]	Ratio [11]	K (Cathepsin B [2])	Ratio [12]	Ratio [13]	Ratio [14]	Drug uptake [15]	Ratio [16]	Ratio [17]	Structure (SMILES)
inactive	65%	inactive	inactive	32.3%	Not Active	74.3%	Active	Active											Cc1cc(O)cc(C)c1C[C@H](NC(=O)[C@@H]1CCCN1C(=O)[C@H](CCCNC(=N)N)NC(=O)[C@H](CCCNC(=N)N)N(C)C(=O)[C@@H]1CCCN1C(=O)[C@H](CCCCN)NC(=O)[C@@H](CO)NC(=O)[C@@H](CO)NC(=O)[C@@H](CO)NC(=O)[C@H](Cc1cn(CCNC(=O)[C@H](CCCNC(=N)N)NC(=O)[C@H](CC(C)C)NC(=O)CCC(=O)O)nn1)NC(=O)CN1CCN(CC(=O)O)CCN(CC(=O)O)CCN(CC(=O)O)CC1)C(=O)N[C@H](C(=O)N[C@@H](CC(C)C)C(=O)O)C(C)(C)C
Active	63.7%		Active	27.3%	Active	65.6%	Active	Active	30	0.08	1.85	67000 M⁻¹ s⁻¹	2.4	36	137	50%	38	15	Cc1cc(O)cc(C)c1C[C@H](NC(=O)[C@@H]1CCCN1C(=O)[C@H](CCCNC(=N)N)NC(=O)[C@H](CCCNC(=N)N)N(C)C(=O)[C@@H]1CCCN1C(=O)[C@H](CCCCN)NC(=O)[C@@H](CO)NC(=O)[C@@H](CO)NC(=O)[C@@H](CO)NC(=O)[C@H](Cc1cn(CCNC(=O)[C@H](CCCNC(=N)N)NC(=O)[C@H](CC(C)C)NC(=O)C2OC2C(=O)O)nn1)NC(=O)CN1CCN(CC(=O)O)CCN(CC(=O)O)CCN(CC(=O)O)CC1)C(=O)N[C@H](C(=O)N[C@@H](CC(C)C)C(=O)O)C(C)(C)C (stereo partly specified)
									6.5	0.15	1.3		0.28	17	30	39%	9	2.2	Cc1cc(C)c(C(=O)OCC(=O)[C@H](CCCCNC(=O)CNC(=O)[C@@H](CO)NC(=O)[C@@H](CO)NC(=O)[C@@H](CO)NC(=O)Cn2cc(C[C@H](NC(=O)CN3CCN(CC(=O)O)CCN(CC(=O)O)CCN(CC(=O)O)CC3)C(=O)N[C@H](CO)C(=O)N[C@H](CO)C(=O)N[C@H](CO)C(=O)N[C@@H](CCCCN)C(=O)N3CCC[C@H]3C(=O)N(C)[C@@H](CCCNC(=N)N)C(=O)N[C@@H](CCCNC(=N)N)C(=O)N3CCC[C@H]3C(=O)N[C@@H](Cc3c(C)cc(O)cc3C)C(=O)N[C@H](C(=O)N[C@@H](CC(C)C)C(=O)O)C(C)(C)C)nn2)NC(=O)[C@H](Cc2ccccc2)NC(=O)OCc2ccccc2)c(C)c1

Source: ChEMBL document CHEMBL4350999, “Enhanced tumor retention of NTSR1-targeted agents by employing a hydrophilic cysteine cathepsin inhibitor” (Eur J Med Chem, 2019)
